Results published in publication PMC12766539 (Molecular pharmaceutics, 2022).

How the values were obtained:
pUC19 plasmid = experiment: DNA gel retardation experiment; assay type: binding; details: two peptide concentrations (Figure S2)
[1] = test system: S. aureus USA300 LAC infection; experiment: Invertebrate wax moth infection model; assay type: in vivo, Galleria mellonella; details: 64 mg/kg, 1×10^6 CFU/insect, 30 per group, 5 days
Method in brief: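 Galleria mellonella larvae (~250 mg; 30 per group) were injected with test compound at 64 mg/kg in phosphate buffer 2 h before infection with S. aureus USA300 at 1×10⁶ CFU/insect. Larvae were kept at room temperature and scored live or dead daily for 5 days. Survival was compared by log-rank test.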

[2] = test system: 31 clinical strains of S. aureus (5 methicillin-susceptible, 26 resistant); experiment: MIC against a panel of 31 clinical strains of S. aureus; assay type: cell-based, Staphylococcus aureus; details: ~10^5 CFU/mL, negative control
Method in brief: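 Exponential-phase bacteria were diluted to ~10⁵ CFU/mL in TSB or MHB and added to serially diluted test compound (in water). Plates were incubated at 37°C for 20 h and growth was read as absorbance at 600 nm. Water-only wells served as the untreated control and medium as the blank.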

RIVQRIKDFL [RI-10]
DNA retardation in the well (pUC19 plasmid): unable to retard DNA | protection of the animals from infection-caused death [1]: did not protect the animals | inhibitory activity at 32 μM [2]: did not show any inhibitory activity
